Bioassay records as filed in PubChem BioAssay.
Rows were chosen to be rich in hits. Some 2% of all compounds tested hit in one or more screens of this group.
DENV2 CPE rescue = protects cells from dengue virus 2 cytopathic effect | CPE inhibition, % at 9.99 µM | DENV2-infected cells, cytopathic effect rescue, plate reader | actives 1.7% (n = 350,000) | AID 651640; in the data active = CPE inhibition above about 20%, passing the limit was not always enough; tested in BHK-21 cells
CaV13 ICDI inh = Disruptors of the CACNA1D IQ motif to Ca2+-dependent inactivation inhibitor domain association, primary screening, Förster resonance energy transfer in intact living …. HEK cells, CFP/YFP FRET ICDI-IQ, plate reader, 10 min; percent FRET-ratio fall versus neutral wells. inhibition, % at 12.3 µM. actives 0.098% (n = 340,000). AID 743397;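 active = mean replicate inhibition of at least 30% and at least 1% of replicates passing that level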
FN deposition inh = fibronectin deposition inhibition; AH1F fibroblasts, Alexa488-fibronectin deposition fluorescence, overnight; inhibition, % at 12.6 µM; actives 0.086% (n = 350,000);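 active = mean inhibition across replicates of 30% or more, regardless of how many single replicates reach that level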
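Test system: AH1F fibroblast monolayer depositing Alexa488-labelled fibronectin into matrix. Input: 10000 cells per well. Technique: fluorescence, ex 485 nm, em 525 nm. Buffer or medium: DMEM plus 2% serum, read in PBS. Timing: 1 h cell adhesion before compound, then overnight fibronectin incubation. Compound: single dose, pinned. Read-out basis: inhibition from reduced deposited-fibronectin fluorescence.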
CASP6 VEID inh = caspase-6 (human) enzyme inhibition; P55212; purified caspase-6, Z-VEID-R110 cleavage fluorescence; inhibition, % at 12.5 µM; actives 0.53% (n = 350,000);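 active = mean inhibition across replicates at least about 35%, with every replicate also reaching that limit, limit read from the data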
Target sequence (P55212 24-179 limits assumed): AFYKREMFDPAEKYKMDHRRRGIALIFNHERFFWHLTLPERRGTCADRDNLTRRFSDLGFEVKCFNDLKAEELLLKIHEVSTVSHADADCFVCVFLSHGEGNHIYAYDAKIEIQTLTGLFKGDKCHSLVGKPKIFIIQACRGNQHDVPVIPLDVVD
Target sequence (P55212 194-293 limits assumed): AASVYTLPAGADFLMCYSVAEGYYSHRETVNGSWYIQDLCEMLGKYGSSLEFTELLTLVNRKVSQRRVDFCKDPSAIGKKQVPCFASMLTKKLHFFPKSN
XiGFP reactiv = reactivates the inactive X chromosome in mouse fibroblasts. XiGFP mouse fibroblasts, % GFP-positive cells imaging, 3 d; cells co-treated with 5-aza-dC sensitizer; scaled so ellipticine positive control = 100%. activation, % at 7.58 µM. actives 0.055% (n = 360,000);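 active = mean normalized replicate activation at least 10% and every replicate at or above 10%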
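Schedule: 3 d treatment, 15 min room-temperature fixation; system: 68-5-11 XiGFP fibroblast line; buffer or medium: DMEM plus 5-aza-dC sensitizer; control set: ellipticine 6 µM positive control; compound: one concentration, pinned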
A number is an active result; 0 = inactive; ? = inconclusive; - = no result given; + = active, no number.

SMILES | DENV2 CPE rescue | CaV13 ICDI inh | FN deposition inh | CASP6 VEID inh | XiGFP reactiv
CCCC#Cc1cnc2c(c1)C(=O)N([C@@H](C)CO)C[C@H](C)[C@@H](CN(C)C(=O)c1cccc(F)c1)O2 | 0 | - | - | 0 | 0
O=C(NC1Cc2ccccc2C1)[C@@H]1[C@@H](CO)[C@@H]2Cn3c(ccc(-c4ccccc4)c3=O)[C@H]1N2 | 0 | - | - | 0 | 0
COc1ccc(-c2c(-c3cc(OC)cc(OC)c3)n(C)c3ccc(Br)cc23)cc1 | 32 | 0 | 0 | 0 | 0
Cn1nc(C(F)(F)F)c(-c2ccc(Br)cc2)c1NC(=O)CSCC(=O)O | 58 | 0 | 0 | 0 | 0
CCOC(=O)[C@]12CCCC=C1N(CCC1=CCCCC1)C(=O)[C@H](CC(=O)NCc1ccc(OC)c(OC)c1)C2 | 38 | 0 | 0 | 0 | 0
COC(=O)[C@H]1[C@H](CO)[C@H]2Cn3c(ccc(C4=CCCC4)c3=O)[C@H]2N1CC1CCOCC1 | 71 | - | - | 0 | 0
O=C(C1CCOCC1)N1C[C@@H]2[C@H](c3ccccc31)[C@H](CO)N2C(=O)c1ccccc1 | 89 | - | - | 0 | 0
COc1ccccc1-c1ccc2c(c1)[C@H]1[C@H](CCN1S(=O)(=O)c1cn(C)cn1)[C@@H](CO)N2 | 0 | - | 0 | 0 | 0
CCCN(CC(=O)Nc1ccccc1C)C(=O)C1CCN(S(=O)(=O)c2ccc(C)c(C)c2)CC1 | 27 | 0 | 0 | 0 | 0
COc1ccc(S(=O)(=O)Nc2ccc3c(c2)C(=O)N([C@@H](C)CO)C[C@H](C)[C@H](CN(C)C(=O)Nc2ccc(C(F)(F)F)cc2)OCCCC[C@H](C)O3)cc1 | 109 | - | 0 | 0 | 0
CNC[C@H]1Oc2ccc(NC(=O)c3ccncc3)cc2CC(=O)N([C@H](C)CO)C[C@@H]1C | 64.1 | - | 0 | 0 | 0
CC(C)(C)S(=O)N1Cc2cc(C(=O)N3CCc4ccccc4C3)nc(-c3cccc(-c4cccnc4)c3)c2[C@@H]1CCO (stereo partly drawn) | 0 | 0 | 0 | 41.6 | 0
O=C(OCc1ccccc1)N1CCC2CC1c1cc(Cl)ccc12 (stereo not drawn) | 0 | 0 | 0 | 0 | -
COc1cccc(-c2ccc3c(c2)[C@@H]2[C@@H](CCN2S(=O)(=O)c2ccccc2C)[C@H](CO)N3C)c1 | 28.5 | - | 0 | 0 | 0
COC(=O)c1nn(-c2ccccc2)nc1-c1nn(-c2ccccc2)nc1C(=O)OC | - | 0 | - | - | -
CC=Cc1ccc2n(c1=O)C[C@@H]1[C@@H](CO)[C@H](C(=O)N3CCc4ccccc4C3)[C@H]2N1Cc1ccncc1 (mixture of isomers) | 0 | - | - | 0 | 0
C[C@H]1CN([C@@H](C)CO)C(=O)Cc2cc(NS(=O)(=O)c3ccc(Cl)cc3)ccc2O[C@@H]1CN(C)Cc1ccc(-c2ccccc2)cc1 | - | - | - | - | 0
OCC[C@H]1C[C@@H](O)[C@H](O)[C@@]2(Cc3ccccc3CCO2)O1 | 23 | 0 | 0 | 0 | 0
COc1ccc(CN(C)C[C@@H]2Oc3ccc(NC(=O)Nc4ccc(F)cc4)cc3CC(=O)N([C@@H](C)CO)C[C@@H]2C)cc1 | 0 | - | - | 0 | 0
Cc1noc(C)c1NC(=O)Nc1ccc2c(c1)CC(=O)N([C@@H](C)CO)C[C@@H](C)[C@H](CN(C)S(=O)(=O)c1cccs1)O2 | 0 | - | 0 | 0 | 0
CC1OC(CC(=O)O)CC2=C1C(=O)c1c(O)cccc1C2=O (stereo not drawn) | 0 | 0 | 59 | 93 | 0
C[C@H]1CN([C@@H](C)CO)C(=O)c2cccc(NS(C)(=O)=O)c2O[C@@H]1CN(C)Cc1ccc(C(=O)Nc2ccccc2N)cc1 | 75 | - | - | 0 | 0
Cc1ccc(NC2=C(Cl)C(=O)c3ccccc3C2=O)cc1 | 83 | 0 | 0 | 0 | 0
O=C(O)c1cccc(NC(=O)c2cn(-c3ccccc3)nc2-c2cccc(Br)c2)c1 | 0 | 69 | 0 | 0 | 0
COc1ccc(S(=O)(=O)N(C)C[C@@H]2Oc3ccc(NS(=O)(=O)c4ccccc4)cc3C(=O)N([C@H](C)CO)C[C@H]2C)cc1 | 132.8 | - | - | - | 0
SMILES | DENV2 CPE rescue | CaV13 ICDI inh | FN deposition inh | CASP6 VEID inh | XiGFP reactiv
O=C(/C=C1\SC(=O)N(CC(=O)Nc2ccc(F)cc2)C1=O)Nc1ccc(Cl)cc1 | 0 | 0 | 0 | 0 | 0
FC(F)(F)CN1C[C@@H]2C(c3ccc(Br)cc3)[C@H](C1)N2CC(F)(F)F (stereo partly drawn) | - | - | 0 | - | 0
COC(=O)[C@H]1[C@H](CO)[C@H]2Cn3c(cccc3=O)[C@H]2N1CC1CCOCC1 | 0 | - | - | 70 | 0
COc1cccc(-c2ccc3n(c2=O)C[C@H]2[C@H](CO)[C@@H](C(=O)NCC4CC4)[C@@H]3N2S(C)(=O)=O)c1 | 0 | - | 0 | 0 | 0
CC(=O)Nc1ccc2c(c1)CC(=O)N(C)C[C@H](C)[C@H](CN(C)C)O2 | - | - | 0 | - | 0
COc1ccc(CC(=O)c2ccc(O)cc2O)cc1 | 75.7 | - | - | 0 | -
CNC[C@@H]1OCCCC[C@H](C)Oc2ccc(NS(C)(=O)=O)cc2C(=O)N([C@@H](C)CO)C[C@@H]1C | 132 | - | - | 0 | 0
Cc1ccc(C(NC(=O)C2CCN(Cc3ccc(Oc4ccccc4)cc3)CC2)c2ccccn2)cc1 (stereo not drawn) | 0 | 0 | 0 | 0 | 0
C[C@H]1CN([C@@H](C)CO)C(=O)c2cccc(NS(=O)(=O)c3ccc(Cl)cc3)c2O[C@@H]1CN(C)S(=O)(=O)c1ccc(F)cc1 | 0 | - | - | - | 0
O=c1[nH]c(Nc2ccccc2)cc2cc(Br)ccc12 | 0 | 0 | 0 | 98.9 | 0
COc1ccc(S(=O)(=O)N(C)C[C@@H]2OCCCC[C@H](C)Oc3ccc(NS(=O)(=O)c4ccccc4)cc3C(=O)N([C@H](C)CO)C[C@@H]2C)cc1 | ? | - | 0 | 0 | 0
Cc1ccc(S(=O)(=O)N2CCCCC2)cc1NC(=O)c1cc(=O)[nH]c2ccccc12 | 77 | 0 | 0 | 0 | 0
CC(C)CC#Cc1ccc([C@H]2[C@H](CO)N3C(=O)CN(C(=O)c4ccccn4)C[C@@H]23)cc1 | 0 | - | 0 | 0 | 0
CC(=O)c1cccc(Nc2nc(-c3ccccc3)nc3ccccc23)c1 | ? | 0 | 0 | 0 | 0
CC(C)CNC(=O)C1(C)CCCN1C(=O)c1cc2ccccc2s1 (stereo not drawn) | 0 | 0 | 0 | 0 | 0
C[C@H]1CN([C@@H](C)CO)C(=O)Cc2cc(NS(=O)(=O)c3cccs3)ccc2O[C@@H]1CN(C)S(=O)(=O)c1ccccc1 | 41.0 | - | - | 0 | 0
COc1ccc(S(=O)(=O)N(C)C[C@H]2OCCCC[C@@H](C)Oc3ccc(NC(=O)Nc4ccc(F)cc4)cc3C(=O)N([C@@H](C)CO)C[C@H]2C)cc1 | 0 | - | 0 | 0 | 0
O=C1C(Cl)=C(NCc2ccco2)C(=O)c2ccccc21 | ? | 0 | 0 | 98.9 | 0
O/N=C1/CCc2cccc3cccc1c23 | - | 0 | 0 | - | -
CC(C)NC(=O)Nc1cccc2c1O[C@H](CN(C)C(=O)NC(C)C)[C@H](C)CN(C)C2=O | - | - | 0 | - | 0
CO[C@H]1CN(C)C(=O)c2cc(NS(=O)(=O)CC(F)(F)F)ccc2OC[C@@H](C)NC[C@H]1C | 0 | - | 0 | 0 | 0
